Test results taken from ChEMBL document CHEMBL1921744, “Lipophosphonoxins: new modular molecular structures with significant antibacterial properties” (J Med Chem, 2011).
In brackets after ≈: the same amount, converted by molar mass. Activity calls are given as the source filed them. The calls are words filed in the database; no cut-off is given here.

Experiments:
Escherichia coli [1] = assay: Antibacterial activity against permeabilized Escherichia coli DH5[alpha] assessed as log reduction of colony forming unit at 1 mM; assay type: functional, organism-based
In short: (§1)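 Competent (permeabilized) E. coli DH5α cells were mixed with 5 ng pUC18 (ampR) and serially diluted compound or buffer only. Steps: 30 min on ice, heat shock at 42 °C for 90 s, 5 min on ice, then LB without antibiotic for 1 h at 37 °C with shaking. Plated on LB agarose with ampicillin 100 μg/mL overnight at 37 °C. Colonies counted against the no-compound control.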

[2] = biological target: T1, Phospho-N-acetylmuramoyl-pentapeptide-transferase (Mycobacterium tuberculosis, UniProt P9WMW7); assay: Inhibition of Mycobacterium tuberculosis MraY translocase
T1 sequence (P9WMW7 whole entry): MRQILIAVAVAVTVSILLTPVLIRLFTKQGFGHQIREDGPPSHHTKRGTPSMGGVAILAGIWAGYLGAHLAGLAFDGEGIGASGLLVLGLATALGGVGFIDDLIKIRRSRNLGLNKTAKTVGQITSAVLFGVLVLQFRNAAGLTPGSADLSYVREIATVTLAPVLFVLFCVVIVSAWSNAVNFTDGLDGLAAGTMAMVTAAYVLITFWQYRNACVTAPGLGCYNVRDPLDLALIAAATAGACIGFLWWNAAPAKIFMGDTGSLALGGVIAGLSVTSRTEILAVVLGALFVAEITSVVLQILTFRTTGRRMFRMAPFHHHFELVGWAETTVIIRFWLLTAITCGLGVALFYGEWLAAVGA

[3] = system: Mycobacterium tuberculosis; assay: Antimycobacterial activity against drug-susceptible Mycobacterium tuberculosis; assay type: functional
[4] = Cytotoxicity against human Erythroid progenitor cells assessed as maximum safe concentration after 48 hrs by CellTiter-blue assay; assay type: cell-based; details: read-out: Activity
In short: (§2)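 Normal human erythroid progenitor cells, expanded from umbilical cord blood, plated at 25000 cells/well immediately before compound addition (added as a 5× predilution in culture medium). Viability by CellTiter-Blue fluorescence 48 h after addition, normalized to untreated cells set as 100%.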

[5] = Cytotoxicity against human Erythroid progenitor cells assessed as cell viability after 48 hrs by CellTiter-blue assay; assay type: cell-based; in short: as §2
Escherichia coli [6] = assay: Antibacterial activity against permeabilized Escherichia coli DH5[alpha] assessed as cell killing at 25 uM; assay type: functional; in short: as §1
[7] = Induction of apoptosis in human Erythroid progenitor cells assessed as caspase 3/7 activation after 4 hrs by Caspase-Glo 3/7 assay
In short: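 Cord-blood-derived human erythroid progenitor cells plated at 25000 cells/well and exposed to compound prediluted in medium. Caspase 3/7 activation read by Caspase-Glo 3/7 luminescence 4 h after addition, normalized to untreated control cells set as 100%.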

Pseudomonas aeruginosa = assay: Antibacterial activity against Pseudomonas aeruginosa after 24 to 48 hrs by microdilution method; assay type: functional
In short: (§3)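 Incubation 24/48 h at 37 °C. MIC read as the lowest concentration inhibiting growth. MBC determined by transferring 10 μL from wells onto blood agar, taken as the lowest concentration with no visible growth.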

Streptococcus agalactiae = assay: Antibacterial activity against Streptococcus agalactiae after 24 to 48 hrs by microdilution method; assay type: functional; in short: as §3
Enterococcus faecalis [8] = assay: Antibacterial activity against Enterococcus faecalis CCM 4224 after 24 to 48 hrs by microdilution method; assay type: functional; in short: as §3
Escherichia coli [9] = assay: Antibacterial activity against Escherichia coli after 24 to 48 hrs by microdilution method; assay type: functional; in short: as §3
Escherichia coli [10] = assay: Antibacterial activity against permeabilized Escherichia coli DH5[alpha] assessed as log reduction of colony forming unit at 10 uM; assay type: functional, organism-based; in short: as §1
Bacillus subtilis = details: at 0.2 mM
Staphylococcus aureus [11] = assay: Antibacterial activity against methicillin-resistant Staphylococcus aureus SR3637; assay type: functional
Enterococcus faecium [12] = assay: Antibacterial activity against vancomycin-resistant Enterococcus faecium SR7917; assay type: functional
Enterococcus faecium [13] = assay: Antibacterial activity against Enterococcus faecium ATCC 19434; assay type: functional; in short: as §3
Staphylococcus aureus [14] = assay: Antibacterial activity against methicillin-sensitive Staphylococcus aureus ATCC 29213; assay type: functional; in short: as §3
Staphylococcus aureus [15] = assay: Antibacterial activity against Staphylococcus aureus infected in mouse; assay type: functional
Enterococcus faecalis [16] = assay: Antibacterial activity against vancomycin-resistant Enterococcus faecalis SR7914; assay type: functional
Enterococcus faecalis [17] = assay: Antibacterial activity against Enterococcus faecalis ATCC 29212; assay type: functional

O=c1ccn([C@@H]2O[C@H](COP(=O)(O)CCN3C[C@@H](O)[C@H](O)C3)[C@@H](O)[C@H]2O)c(=O)[nH]1
Activity (Escherichia coli [1]): inactive

CC(C)CCCCCCCC(CC(=O)O[C@H]1CN(C)[C@@H]([C@H](O[C@@H]2O[C@H](CN)[C@@H](O)[C@H]2OS(=O)(=O)O)[C@H]2O[C@@H](n3ccc(=O)[nH]c3=O)[C@H](O)[C@@H]2O)C(=O)N(C)[C@@H]1C(=O)O)OC(=O)CC(C)CC(=O)O (stereo not given in full) [LIPOSIDOMYCIN B]
IC50 [2]: 0.0491 µM

CO[C@@H]1[C@@H](OC)[C@H](C)O[C@@H](OC(=O)C[C@@H](C)CC(=O)O[C@@H](CCCCCCCCCCCC(C)C)CC(=O)O[C@H]2CN(C)[C@@H]([C@H](O[C@@H]3O[C@H](CN)[C@@H](O)[C@H]3O)[C@H]3O[C@@H](n4ccc(=O)[nH]c4=O)[C@H](O)[C@@H]3O)C(=O)N(C)[C@@H]2C(=O)O)[C@@H]1OC [CAPRAZAMYCIN B]
MIC [3]: 3.13 µg/mL (≈ 2.7 µM)

CCCCCCCCCCCCCCCCCCCCOP(=O)(CCN1C[C@@H](O)[C@H](O)C1)OC[C@H]1O[C@@H](n2ccc(=O)[nH]c2=O)[C@H](O)[C@@H]1O (stereo not given in full)
MNTC at 48 h [4]: 15.6 µg/mL
IC50 [5]: 31 µg/mL (≈ 43.2 µM)
Activity (Escherichia coli [6]): 90%
Activity [7]: Non-toxic
MIC (Pseudomonas aeruginosa): > 200 µg/mL
MIC (Streptococcus agalactiae): 6.25 µg/mL (≈ 8.71 µM)
MIC (Enterococcus faecalis [8]): 100 µg/mL (≈ 139 µM)
MIC (Escherichia coli [9]): > 200 µg/mL
Activity (Escherichia coli [10]): Active

Cetyltrimethylammonium bromide
inhibition (Bacillus subtilis): Active

CC(C)C[C@H](NC(=O)[C@@H](NC(=O)N[C@H](C(=O)O)C(C)C)[C@@H]1CCNC(=N)N1)C(=O)NCCCN[C@H](C(=O)O)[C@H](O[C@@H]1O[C@H](CN)[C@@H](O)[C@H]1O)[C@H]1O[C@@H](n2ccc(=O)[nH]c2=O)[C@H](O)[C@@H]1O [MURAMYCIN D2]
MIC (Staphylococcus aureus [11]): > 64 µg/mL
MIC (Enterococcus faecium [12]): > 64 µg/mL
MIC (Enterococcus faecium [13]): > 64 µg/mL
MIC (Staphylococcus aureus [14]): > 64 µg/mL
ED50 (Staphylococcus aureus [15]): 1.1 mg/kg
MIC (Enterococcus faecalis [16]): > 64 µg/mL
MIC (Enterococcus faecalis [17]): > 64 µg/mL
